ChEMBL document CHEMBL1132431, “Synthesis and structure-activity relationships of the (alkylamino)piperidine-containing BHAP class of non-nucleoside reverse transcriptase inhibitors: effect of 3-alkylpyridine ring substitution” (J Med Chem, 1999)

How the values were obtained:
[1] = test system: Human immunodeficiency virus type 1 reverse transcriptase (Human immunodeficiency virus 1), Q72547 [Y181C]; experiment: Percent inhibition of Reverse transcriptase (RNA-dependent DNA polymerase activity against Y181C RT) using poly(rA)600:oligo(dT)10 as template primer at 1 uM
Outline: (§1)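 Recombinant RT (WT, P236L or Y181C) was assayed for RNA-dependent DNA polymerase activity with poly(rA)600:oligo(dT)10 as template:primer. Percent inhibition was measured with compound at a single concentration of 1 μM.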

[2] = biological target: Human immunodeficiency virus type 1 reverse transcriptase (Human immunodeficiency virus 1) (UniProt Q72547); experiment: Percent inhibition of Reverse transcriptase (RNA-dependent DNA polymerase activity against P236l RT) using poly(rA)600:oligo(dT)10 as template primer at 1 uM; outline: as §1
[3] = biological target: Human immunodeficiency virus type 1 reverse transcriptase (Human immunodeficiency virus 1) (UniProt Q72547); experiment: Percent inhibition of Reverse transcriptase (RNA-dependent DNA polymerase activity against Wild Type RT) using poly(rA)600:oligo(dT)10 as template primer at 1 uM; outline: as §1
[4] = biological target: Human immunodeficiency virus type 1 reverse transcriptase (Human immunodeficiency virus 1, UniProt Q72547); experiment: Inhibition of Reverse transcriptase (Wild Type) with poly(rA)600:oligo(dT)10 template primer
Outline: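 Recombinant wild-type HIV-1 RT was assayed for RNA-dependent DNA polymerase activity on poly(rA)600:oligo(dT)10 template:primer. Duplicate points were run at 6 drug concentrations, and IC50 was derived by nonlinear least-squares fit.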

[5] = Half life of the parent compound upon microsomal incubation in the presence of hepatic microsomal cytochrome P450.; assay type: ADME, Microsome; details: liver microsomes
[6] = test system: Human immunodeficiency virus 1; experiment: Antiviral activity against BHAP-resistant viral strain HIV-1 IIIB using Delaviridine (U-90512) as a comparator.; assay type: functional
[7] = test system: Human immunodeficiency virus 1; experiment: (§2) Antiviral activity against BHAP-resistant viral strain HIV-1 MF using Delaviridine (U-90512) as a comparator.; assay type: functional
[8] = biological target: Human immunodeficiency virus type 1 reverse transcriptase (Human immunodeficiency virus 1, UniProt Q72547, P236L); experiment: Inhibition of Reverse transcriptase (P236L) using poly(rA)600:oligo(dT)10 as template primer.
[9] = test system: Human immunodeficiency virus 1; experiment: (§3) Antiviral activity against L-drug-resistant viral strain HIV-1 IIIB using L-697,661 as a comparator.; assay type: functional
[10] = biological target: Human immunodeficiency virus type 1 reverse transcriptase (Human immunodeficiency virus 1, UniProt Q72547, Y181C); experiment: Inhibition of Reverse transcriptase (Y181C) using poly(rA)600:oligo(dT)10 as template primer.
[11] = test system: Rattus norvegicus; experiment: Steady state volume of distribution (VSS) determined against male Sprague-Dawley rats at an peroral dose of 30.3 mg/kg.; assay type: ADME, organism-based; set-up: dose 30.3 mg/kg, route oral; details: in vivo, po
Outline: (§4)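 Male Sprague–Dawley rats, fasted, dosed iv and orally in a crossover design with a 1-week washout between treatments (N = 3). Clearance, Vss and absolute oral bioavailability were taken from the iv and po legs.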

[12] = Steady state volume of distribution (VSS) determined against male Sprague-Dawley rats at an iv dose of 15.2 mg/kg; assay type: ADME, organism-based; set-up: dose 15.2 mg/kg, route intravenous; details: rat, in vivo, read-out: Vss; outline: as §4
[13] = IV clearance determined at an iv dose of 15.2 mg/kg; assay type: ADME, organism-based; set-up: dose 15.2 mg/kg, route intravenous; details: in vivo; outline: as §4
[14] = IV clearance determined at an peroral dose of 30.3 mg/kg.; assay type: ADME, organism-based; set-up: dose 30.3 mg/kg, route oral; details: in vivo, po, read-out: Clearance; outline: as §4
[15] = Apparent terminal disposition half life […] at peroral dose of 30.3 mg/kg.; assay type: ADME, organism-based; set-up: dose 30.3 mg/kg, route oral; details: po, read-out: T1/2 beta (converted)
[16] = Apparent terminal disposition half life […] at iv dose of 15.2 mg/kg; assay type: ADME, organism-based; set-up: dose 15.2 mg/kg, route intravenous; details: read-out: T1/2 beta (converted)
[17] = Absolute oral bioavailability at an iv dose of 15.2 mg/kg; assay type: ADME, organism-based; details: in vivo, read-out: Bioavailabiility; outline: as §4
[18] = test system: Human immunodeficiency virus 1; experiment: as §3; assay type: functional, organism-based
[19] = Absolute oral bioavailability at an peroral dose of 30.3 mg/kg orally.; assay type: ADME, organism-based; details: in vivo, read-out: Bioavailabiility; outline: as §4
[20] = test system: Human immunodeficiency virus 1; experiment: as §2; assay type: functional, organism-based
[21] = Apparent terminal disposition half life […] at iv dose of 15 mg/kg; assay type: ADME, organism-based; set-up: dose 15 mg/kg, route intravenous; details: read-out: T1/2 beta (converted)
[22] = Absolute oral bioavailability at an peroral dose of 30 mg/kg orally; assay type: ADME, organism-based; details: in vivo, read-out: Bioavailabiility; outline: as §4
[23] = IV clearance determined at an iv dose of 15 mg/kg; assay type: ADME, organism-based; set-up: dose 15 mg/kg, route intravenous; details: in vivo
[24] = IV clearance determined at an peroral dose of 30 mg/kg.; assay type: ADME, organism-based; set-up: dose 30 mg/kg, route oral; details: in vivo, po, read-out: Clearance; outline: as §4
[25] = Oral bioavailability (dose 15 mg/kg i.v.); assay type: ADME, organism-based; details: eutheria, in vivo; outline: as §4
[26] = test system: Rattus norvegicus; experiment: Steady state volume of distribution (VSS) determined against male Sprague-Dawley rats at an peroral dose of 30 mg/kg.; assay type: ADME, organism-based; set-up: dose 30 mg/kg, route oral; details: in vivo, po; outline: as §4
[27] = Apparent terminal disposition half life […] at peroral dose of 30 mg/kg.; assay type: ADME, organism-based; set-up: dose 30 mg/kg, route oral; details: po, read-out: T1/2 beta (converted)
[28] = Steady state volume of distribution (VSS) determined against male Sprague-Dawley rats at an iv dose of 15 mg/kg; assay type: ADME, organism-based; set-up: dose 15 mg/kg, route intravenous; details: rat, in vivo, read-out: Vss; outline: as §4
[29] = Apparent terminal disposition half life […] at peroral dose of 15 mg/kg.; assay type: ADME, organism-based; set-up: dose 15 mg/kg, route oral; details: po, read-out: T1/2 beta (converted)
[30] = Steady state volume of distribution (VSS) determined against male Sprague-Dawley rats at an iv dose of 14 mg/kg; assay type: ADME, organism-based; set-up: dose 14 mg/kg, route intravenous; details: rat, in vivo, read-out: Vss; outline: as §4
[31] = Steady state volume of distribution (VSS) determined against male Sprague-Dawley rats at an peroral dose of 15 mg/kg.; assay type: organism-based; set-up: dose 15 mg/kg; outline: as §4
[32] = Apparent terminal disposition half life […] at iv dose of 14 mg/kg; assay type: ADME, organism-based; set-up: dose 14 mg/kg, route intravenous; details: read-out: T1/2 beta (converted)
[33] = IV clearance determined at an peroral dose of 15 mg/kg.; assay type: ADME, organism-based; set-up: dose 15 mg/kg, route oral; details: in vivo, po, read-out: Clearance
[34] = Absolute oral bioavailability at an iv dose of 14 mg/kg; assay type: ADME, organism-based; details: in vivo, read-out: Bioavailabiility; outline: as §4
[35] = test system: Rattus norvegicus; experiment: Steady state volume of distribution (VSS) determined against male Sprague-Dawley rats at an peroral dose of 30.2 mg/kg.; assay type: ADME, organism-based; set-up: dose 30.2 mg/kg, route oral; details: in vivo, po; outline: as §4
[36] = Apparent terminal disposition half life […] at peroral dose of 30.2 mg/kg.; assay type: ADME, organism-based; set-up: dose 30.2 mg/kg, route oral; details: po, read-out: T1/2 beta (converted)
[37] = IV clearance determined at an peroral dose of 30.2 mg/kg.; assay type: ADME, organism-based; set-up: dose 30.2 mg/kg, route oral; details: in vivo, po, read-out: Clearance; outline: as §4

Compound	IC50 [4]	EC90 [7]	IC50 [8]	EC90 [9]	IC50 [10]	other results
CCCc1cccnc1N(C)C1CCN(C(=O)c2cc3cc(NS(C)(=O)=O)ccc3[nH]2)CC1	–	–	–	–	–	inhibition [1]: 25%; inhibition [2]: 40%; inhibition [3]: 84%
CCN(c1ncccc1CC(C)C)C1CCN(C(=O)c2cc3cc(NS(C)(=O)=O)ccc3[nH]2)CC1	410 nM	1000 nM	430 nM	100 nM	880 nM	half-life [5]: 2.29 min; EC90 [6]: 50 nM
CC(C)Cc1cccnc1N(C)C1CCN(C(=O)c2cc3cc(NS(C)(=O)=O)ccc3[nH]2)CC1	510 nM	1800 nM	1100 nM	–	2600 nM	half-life [5]: 5.9 min; Vss [11]: 2.73 L/kg; Vd [12]: 2.73 L/kg; clearance [13]: 45 mL/min/kg; CL/F [14]: 45 mL/min/kg; half-life [15]: 53.4 min; half-life [16]: 53.4 min; bioavailability [17]: 64%; EC50 [18]: > 1000 nM; bioavailability [19]: 64%
CCc1cc(NCc2nc3c(Cl)ccc(Cl)c3o2)c(O)nc1C [L-697661]	–	430 nM	–	> 10000 nM	–	EC90 [6]: 4000 nM
COCc1cccnc1N(C)C1CCN(C(=O)c2cc3cc(NS(C)(=O)=O)ccc3[nH]2)CC1	140 nM	–	6800 nM	–	11000 nM	EC50 [20]: 3000 nM; EC50 [18]: > 3000 nM
CCN(c1ncccc1NC(C)C)C1CCN(C(=O)c2cc3cc(NS(C)(=O)=O)ccc3[nH]2)CC1	–	–	170 nM	–	–	–
CCCc1cccnc1N(CC)C1CCN(C(=O)c2cc3cc(NS(C)(=O)=O)ccc3[nH]2)CC1	270 nM	100 nM	370 nM	90 nM	450 nM	half-life [5]: 1.68 min; half-life [21]: 49.2 min; bioavailability [22]: 9.8%; clearance [23]: 67 mL/min/kg; CL/F [24]: 67 mL/min/kg; EC90 [6]: 40 nM; bioavailability [25]: 9.8%; Vss [26]: 3.2 L/kg; half-life [27]: 49.2 min; Vd [28]: 3.2 L/kg
CCc1cccnc1N(C)C1CCN(C(=O)c2cc3cc(NS(C)(=O)=O)ccc3[nH]2)CC1	61 nM	–	1100 nM	–	2000 nM	–
CCN(c1ncccc1COC)C1CCN(C(=O)c2cc3cc(NS(C)(=O)=O)ccc3[nH]2)CC1	140 nM	770 nM	300 nM	1000 nM	840 nM	–
CC(C)Nc1cccnc1N1CCN(C(=O)c2cc3cc(NS(C)(=O)=O)ccc3[nH]2)CC1 [DELAVIRDINE]	–	> 10000 nM	–	–	–	half-life [29]: 60 min; Vd [30]: 1.21 L/kg; Vdss [31]: 1.21 L/kg; half-life [32]: 60 min; CL/F [33]: 13.6 mL/min/kg; bioavailability [34]: 64%
CCc1cccnc1N(CC)C1CCN(C(=O)c2cc3cc(NS(C)(=O)=O)ccc3[nH]2)CC1	98 nM	–	210 nM	–	430 nM	–
CC(C)Nc1cccnc1N(C)C1CCN(C(=O)c2cc3cc(NS(C)(=O)=O)ccc3[nH]2)CC1	–	–	–	1000 nM	–	Vss [35]: 2.5 L/kg; half-life [21]: 40.2 min; bioavailability [25]: 4.3%; half-life [36]: 40.2 min; Vd [28]: 2.5 L/kg; CL/F [37]: 44 mL/min/kg
COC(=O)c1cccnc1N(C)C1CCN(C(=O)c2cc3cc(NS(C)(=O)=O)ccc3[nH]2)CC1	250 nM	–	13000 nM	–	21000 nM	–
CCNc1cccnc1N(CC)C1CCN(C(=O)c2cc3cc(NS(C)(=O)=O)ccc3[nH]2)CC1	430 nM	–	360 nM	–	390 nM	–
CN(c1ncccc1CO)C1CCN(C(=O)c2cc3cc(NS(C)(=O)=O)ccc3[nH]2)CC1	–	–	7000 nM	–	15000 nM	–
CCCN(c1ncccc1CC)C1CCN(C(=O)c2cc3cc(NS(C)(=O)=O)ccc3[nH]2)CC1	130 nM	–	540 nM	–	910 nM	–
